ChEMBL document CHEMBL5058577, “EUbOPEN Chemogenomics Library 2 (Multiplex)” (2022)

Test system: Fibroblast
Experiment: Multiplex assay against human fibroblast
Type: toxicity, cell-based
How it was run: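 Cells stained live at seeding with Hoechst33342, BioTracker Green Microtubule Cytoskeleton Dye, MitoTracker Red and Annexin V Alexa Fluor 680 were imaged on a CQ1 microscope at 37°C and 5% CO2 after compound addition. Their classification by CellPathfinder machine-learning gating ran from Hoechst high-intensity objects versus normal cells, to healthy, pyknosed or fragmented nuclei among normal cells, to mitotic or apoptotic among pyknosed cells. Tubulin, mitochondrial-mass and membrane-permeability phenotypes are per cents of healthy-nucleus cells.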

[1] = 12 h, 1 µM, compound concentration 1 uM, replicate 1
[2] = 12 h, 1 µM, compound concentration 1 uM, replicate 2
[3] = 12 h, 10 µM, compound concentration 10 uM, replicate 1
[4] = 12 h, 10 µM, compound concentration 10 uM, replicate 2
[5] = 24 h, 1 µM, compound concentration 1 uM, replicate 1
[6] = 24 h, 1 µM, compound concentration 1 uM, replicate 2
[7] = 24 h, 10 µM, compound concentration 10 uM, replicate 1
[8] = 24 h, 10 µM, compound concentration 10 uM, replicate 2
[9] = 48 h, 1 µM, compound concentration 1 uM, replicate 1
[10] = 48 h, 1 µM, compound concentration 1 uM, replicate 2
[11] = 48 h, 10 µM, compound concentration 10 uM, replicate 1
[12] = 48 h, 10 µM, compound concentration 10 uM, replicate 2

C[C@@H]1CC(=O)Nc2cccc(-c3ccc4c(c3)c(-c3cnn(C)c3)nn4C)c2N1
Population Apoptotic (%) [1]: 38%
Population Fragmented Nuclei (%) [1]: 20%
Population Healthy Nuclei (%) [1]: 63%
Population Hoechst High Intensity Objects (%) [1]: 1%
Population Membrane Permeable-Phenotype (%) [1]: 0%
Population Mitochondria Different-Phenotype (%) [1]: 4%
Population Mitotic Cells (%) [1]: 61%
Population Normal (%) [1]: 98%
Population Pyknosed Nuclei (%) [1]: 15%
Population Tubulin-Different-Phenotype (%) [1]: 31%
Total Cell Count [1]: 115
Population Fragmented Nuclei (%) [2]: 26%
Population Healthy Nuclei (%) [2]: 47%
Population Hoechst High Intensity Objects (%) [2]: 5%
Population Membrane Permeable-Phenotype (%) [2]: 8%
Population Mitochondria Different-Phenotype (%) [2]: 12%
Population Normal (%) [2]: 94%
Population Pyknosed Nuclei (%) [2]: 26%
Population Tubulin-Different-Phenotype (%) [2]: 51%
Total Cell Count [2]: 105
Population Apoptotic (%) [3]: 40%
Population Fragmented Nuclei (%) [3]: 17%
Population Healthy Nuclei (%) [3]: 65%
Population Hoechst High Intensity Objects (%) [3]: 5%
Population Membrane Permeable-Phenotype (%) [3]: 1%
Population Mitochondria Different-Phenotype (%) [3]: 19%
Population Mitotic Cells (%) [3]: 59%
Population Normal (%) [3]: 94%
Population Pyknosed Nuclei (%) [3]: 17%
Population Tubulin-Different-Phenotype (%) [3]: 63%
Total Cell Count [3]: 161
Population Apoptotic (%) [4]: 30%
Population Fragmented Nuclei (%) [4]: 11%
Population Healthy Nuclei (%) [4]: 58%
Population Hoechst High Intensity Objects (%) [4]: 6%
Population Membrane Permeable-Phenotype (%) [4]: 7%
Population Mitochondria Different-Phenotype (%) [4]: 5%
Population Mitotic Cells (%) [4]: 69%
Population Normal (%) [4]: 93%
Population Pyknosed Nuclei (%) [4]: 30%
Population Tubulin-Different-Phenotype (%) [4]: 68%
Total Cell Count [4]: 126
Population Apoptotic (%) [5]: 57%
Population Fragmented Nuclei (%) [5]: 16%
Population Healthy Nuclei (%) [5]: 67%
Population Hoechst High Intensity Objects (%) [5]: 2%
Population Membrane Permeable-Phenotype (%) [5]: 2%
Population Mitochondria Different-Phenotype (%) [5]: 5%
Population Mitotic Cells (%) [5]: 42%
Population Normal (%) [5]: 97%
Population Pyknosed Nuclei (%) [5]: 15%
Population Tubulin-Different-Phenotype (%) [5]: 33%
Total Cell Count [5]: 122
Population Apoptotic (%) [6]: 35%
Population Fragmented Nuclei (%) [6]: 29%
Population Healthy Nuclei (%) [6]: 50%
Population Hoechst High Intensity Objects (%) [6]: 7%
Population Membrane Permeable-Phenotype (%) [6]: 11%
Population Mitochondria Different-Phenotype (%) [6]: 9%
Population Mitotic Cells (%) [6]: 65%
Population Normal (%) [6]: 92%
Population Pyknosed Nuclei (%) [6]: 19%
Population Tubulin-Different-Phenotype (%) [6]: 60%
Total Cell Count [6]: 112
Population Apoptotic (%) [7]: 75%
Population Fragmented Nuclei (%) [7]: 19%
Population Healthy Nuclei (%) [7]: 69%
Population Hoechst High Intensity Objects (%) [7]: 10%
Population Membrane Permeable-Phenotype (%) [7]: 0%
Population Mitochondria Different-Phenotype (%) [7]: 15%
Population Mitotic Cells (%) [7]: 25%
Population Normal (%) [7]: 89%
Population Pyknosed Nuclei (%) [7]: 11%
Population Tubulin-Different-Phenotype (%) [7]: 66%
Total Cell Count [7]: 158
Population Apoptotic (%) [8]: 42%
Population Fragmented Nuclei (%) [8]: 13%
Population Healthy Nuclei (%) [8]: 57%
Population Hoechst High Intensity Objects (%) [8]: 5%
Population Membrane Permeable-Phenotype (%) [8]: 1%
Population Mitochondria Different-Phenotype (%) [8]: 4%
Population Mitotic Cells (%) [8]: 57%
Population Normal (%) [8]: 94%
Population Pyknosed Nuclei (%) [8]: 29%
Population Tubulin-Different-Phenotype (%) [8]: 76%
Total Cell Count [8]: 119
Population Apoptotic (%) [9]: 50%
Population Fragmented Nuclei (%) [9]: 25%
Population Healthy Nuclei (%) [9]: 60%
Population Hoechst High Intensity Objects (%) [9]: 5%
Population Membrane Permeable-Phenotype (%) [9]: 1%
Population Mitochondria Different-Phenotype (%) [9]: 6%
Population Mitotic Cells (%) [9]: 50%
Population Normal (%) [9]: 94%
Population Pyknosed Nuclei (%) [9]: 14%
Population Tubulin-Different-Phenotype (%) [9]: 21%
Total Cell Count [9]: 114
Population Apoptotic (%) [10]: 30%
Population Fragmented Nuclei (%) [10]: 36%
Population Healthy Nuclei (%) [10]: 50%
Population Hoechst High Intensity Objects (%) [10]: 2%
Population Membrane Permeable-Phenotype (%) [10]: 12%
Population Mitochondria Different-Phenotype (%) [10]: 8%
Population Mitotic Cells (%) [10]: 69%
Population Normal (%) [10]: 97%
Population Pyknosed Nuclei (%) [10]: 13%
Population Tubulin-Different-Phenotype (%) [10]: 60%
Total Cell Count [10]: 102
Population Apoptotic (%) [11]: 92%
Population Fragmented Nuclei (%) [11]: 17%
Population Healthy Nuclei (%) [11]: 73%
Population Hoechst High Intensity Objects (%) [11]: 3%
Population Membrane Permeable-Phenotype (%) [11]: 0%
Population Mitochondria Different-Phenotype (%) [11]: 19%
Population Mitotic Cells (%) [11]: 7%
Population Normal (%) [11]: 96%
Population Pyknosed Nuclei (%) [11]: 8%
Population Tubulin-Different-Phenotype (%) [11]: 68%
Total Cell Count [11]: 162
Population Apoptotic (%) [12]: 60%
Population Healthy Nuclei (%) [12]: 62%
Population Hoechst High Intensity Objects (%) [12]: 4%
Population Membrane Permeable-Phenotype (%) [12]: 6%
Population Mitochondria Different-Phenotype (%) [12]: 2%
Population Mitotic Cells (%) [12]: 39%
Population Normal (%) [12]: 95%
Population Pyknosed Nuclei (%) [12]: 19%
Population Tubulin-Different-Phenotype (%) [12]: 69%
Total Cell Count [12]: 122
